The target of assay [1] is Geranylgeranyl transferase type I (Homo sapiens, UniProt P49354+P53609). Briefly: Inhibition of Geranylgeranyl transferase type I. It counts as protein-complex assay.
Assay [2] has as its target Protein farnesyltransferase (Homo sapiens, UniProt P49354+P49356). Briefly: Inhibition of Farnesyltransferase. It is filed as protein-complex assay.
The test system of a further assay is Rat1. Briefly: Inhibition of anchorage-independent growth of H-Ras-transformed rat-1 cells in soft agar. It is filed as functional, cell-based.
The subject of a further assay is NIH3T3. Briefly: Highest tested nontoxic concentration (maximum tolerated dose) against NIH3T3 cells in XTT assay. It counts as functional, Mus musculus. The gist of the method: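 Untransformed NIH 3T3 cells were seeded at 2500 cells/well. Cells were incubated 48 h at 37 °C, then XTT with phenazine methosulfate was added. XTT reduction served as the measure of live cells.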

The results in this text go back to ChEMBL document CHEMBL1129732, “Potent, cell active, non-thiol tetrapeptide inhibitors of farnesyltransferase” (J Med Chem, 1996).

Each structure is given as a SMILES string.

Usually IC50 stands for the concentration needed to halve the response being measured. Read a low IC50 as inhibition by little substance. In the case of `CSCC[C@H](NC(=O)[C@@H]1Cc2ccccc2CN1C(=O)[C@@H](NC(=O)c1c[nH]cn1)C(C)C)C(=O)O`, the IC50 in assay [1] came to 25800 nM; in assay [2], 84 nM.
For `CC(C)(C)[C@H](NCCCc1cnc[nH]1)C(=O)N1Cc2ccccc2C[C@H]1C(=O)N[C@@H](CCC(N)=O)C(=O)O`, the 50% inhibitory concentration (IC50) was 106000 nM in assay [1] and 20 nM in assay [2].
Consider `CC(C)(C)[C@H](NCCc1c[nH]cn1)C(=O)N1Cc2ccccc2C[C@H]1C(=O)N[C@@H](CCC(N)=O)C(=O)O`, for which the IC50 was determined as 30500 nM in assay [1], 3.4 nM in assay [2] and 3200 nM with Rat1.
Consider `CC(C)(C)[C@H](NC(=O)Cc1c[nH]cn1)C(=O)N1Cc2ccccc2C[C@H]1C(=O)N[C@@H](CCC(N)=O)C(=O)O`, for which the IC50 in assay [2] was 28 nM; in the assay with Rat1 it was 3900 nM. The same molecule returned an MTD with NIH3T3 of more than 150 µM.
`CSCC[C@H](NC(=O)[C@@H]1Cc2ccccc2CN1C(=O)[C@@H](NC(=O)Cc1c[nH]cn1)C(C)C)C(=O)O`: the IC50 in assay [1] is 2020 nM; in assay [2] it was 6.6 nM; with Rat1, 50000 nM. The MTD in the assay on NIH3T3 is more than 150 µM.
`CSCC[C@H](NC(=O)[C@H](Cc1ccccc1)NC(=O)[C@@H](NC(=O)[C@@H](N)Cc1cnc[nH]1)C(C)C)C(=O)O` yielded an IC50 in assay [2] of 6800 nM.
Consider `CC(C)(C)[C@H](NC(=O)CCc1c[nH]cn1)C(=O)N1Cc2ccccc2C[C@H]1C(=O)N[C@@H](CCC(N)=O)C(=O)O`, for which the IC50 is 168000 nM in assay [1] and 4.4 nM in assay [2].
The like results for `CSCC[C@H](NC(=O)[C@@H]1Cc2ccccc2CN1C(=O)[C@@H](NCc1c[nH]cn1)C(C)C)C(=O)O` were, in that order, 17400 nM and 114 nM.
For `CSCC[C@H](NC(=O)[C@@H]1Cc2ccccc2CN1C(=O)[C@@H](NCCc1c[nH]cn1)C(C)C)C(=O)O`, the IC50 in assay [1] stood at 234 nM; in assay [2] it was 0.79 nM; in the assay on Rat1, 3800 nM. This molecule came in with an MTD in the assay on NIH3T3 of more than 150 µM.
